According to ChEMBL document CHEMBL1158347, “Substituted quinazolines, part 3. Synthesis, in vitro antitumor activity and molecular modeling study of certain 2-thieno-4(3H)-quinazolinone analogs” (2009):

Tests used:
Type in all cases: functional
SF-539 = assay: Growth inhibition of human SF539 cells after 48 hrs; settings: SF-539, 48 h
Outline: (§1)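 NCI in vitro disease-oriented human tumor cell line screen. Compounds passing a one-dose primary assay (MCF-7, NCI-H460, SF-268; pass = growth of any line reduced to 32% or less) were tested on the 60-line panel over a 5-log dose range. Compounds were dissolved in DMSO, with under 1% DMSO in final dilutions, and tested in duplicate at 6×10^4 cells/ml. Cells were incubated at 37 °C in 5% CO2 for 48 h, then diluted 10-fold in saline and counted with a Coulter counter, with counts corrected for dilution. Controls held PBS/DMSO at identical dilutions. GI50 was reported per line and as subpanel/full-panel mean-graph midpoint.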

[1] = Growth inhibition of human leukemia cells after 48 hrs; settings: Leukemia cell; outline: as §1
SK-MEL-2 = assay: Growth inhibition of human SK-MEL-2 cells after 48 hrs; settings: SK-MEL-2, 48 h; outline: as §1
HL-60(TB) = assay: Growth inhibition of human HL-60(TB) cells after 48 hrs; settings: HL-60, 48 h
Outline: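 NCI 60-cell-line screen over a 5-log dose range. Compounds were dissolved in DMSO, final DMSO under 1%. Duplicate wells were seeded at 6×10^4 cells/ml, with PBS/DMSO vehicle controls at identical dilutions. Cells were incubated 48 h at 37 °C in humidified 5% CO2, diluted 10-fold in saline, and counted by Coulter counter with dilution correction. GI50 read-out.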

[2] = Growth inhibition of human ovarian cancer cells after 48 hrs; settings: Cancer cell lines; outline: as §1
UACC-257 = assay: Growth inhibition of human UACC257 cells after 48 hrs; settings: UACC-257, 48 h; outline: as §1
T47D = assay: Growth inhibition of human T47D cells after 48 hrs; outline: as §1
[3] = Growth inhibition of human CNS cancer cells after 48 hrs; settings: Cancer cell lines; outline: as §1
CCRF-CEM = assay: Growth inhibition of human CCRF-CEM cells after 48 hrs; outline: as §1
[4] = Growth inhibition of human Colon cancer cells after 48 hrs; settings: Cancer cell lines; outline: as §1
MCF7 = assay: Growth inhibition of human MCF7 cells after 48 hrs; settings: MCF7, 48 h; outline: as §1
NSCLC = assay: Growth inhibition of human NSCLC cells after 48 hrs; outline: as §1
[5] = Growth inhibition of human melanoma cells after 48 hrs; settings: Melanoma cell; outline: as §1
[6] = Growth inhibition of human breast cancer cells after 48 hrs; settings: Cancer cell lines; outline: as §1
K562 = assay: Growth inhibition of human K562 cells after 48 hrs; settings: K562, 48 h; outline: as §1
[7] = Growth inhibition of human prostate cancer cells after 48 hrs; settings: Cancer cell lines; outline: as §1
RPMI-8226 = assay: Growth inhibition of human RPMI8226 cells after 48 hrs; settings: RPMI-8226, 48 h; outline: as §1
[8] = Growth inhibition of human renal cancer cells after 48 hrs; settings: Cancer cell lines; outline: as §1
[9] = read-out: LC50 (the source's name)

O=S(=O)(Nc1nccs1)c1ccc(Nc2nc(-c3cccs3)nc3ccc(I)cc23)cc1
GI50 (SF-539): 32 µM | TGI (SF-539): 60 µM | CC50 (SF-539; [9]): > 100 µM | GI50 [1]: 21.7 µM | TGI [1]: 59.2 µM | CC50 [1, 9]: 69.4 µM | GI50 (SK-MEL-2): 22 µM | LC50 (SK-MEL-2): > 100 µM | TGI (SK-MEL-2): 47 µM | GI50 (HL-60(TB)): 32 µM | TGI (HL-60(TB)): 80 µM | CC50 (HL-60(TB); [9]): > 100 µM | GI50 [2]: 25.8 µM | TGI [2]: 68.9 µM | GI50 (UACC-257): 0.04 µM | LC50 (UACC-257): 95 µM | TGI (UACC-257): 28 µM | GI50 (T47D): 15 µM | LC50 (T47D): > 100 µM | TGI (T47D): 51 µM | GI50 [3]: 27.7 µM | TGI [3]: 68.3 µM | GI50 (CCRF-CEM): 2 µM | TGI (CCRF-CEM): 4 µM | CC50 (CCRF-CEM; [9]): 9 µM | GI50 [4]: 24.3 µM | LC50 [4]: 87.3 µM | TGI [4]: 61.1 µM | GI50 (MCF7): 26 µM | TGI (MCF7): > 100 µM | CC50 (MCF7; [9]): > 100 µM | GI50 (NSCLC): 23.3 µM | LC50 (concentration killing 50% of cells) (NSCLC): 92.4 µM | TGI (NSCLC): 65.2 µM | GI50 [5]: 18.9 µM | LC50 (lethal concentration 50%) [5]: 92.1 µM | TGI [5]: 45.5 µM | GI50 [6]: 25.9 µM | TGI [6]: 74.9 µM | GI50 (K562): 38 µM | LC50 (concentration killing 50% of cells) (K562): > 100 µM | TGI (K562): > 100 µM | GI50 [7]: 13.9 µM | TGI [7]: 35.9 µM | CC50 [7, 9]: 73 µM | GI50 (RPMI-8226): 1 µM | TGI (RPMI-8226): 3 µM | CC50 (RPMI-8226; [9]): 8 µM | GI50 [8]: 28.3 µM | TGI [8]: 79.6 µM
